Experiment [1] concerns the target T1, DNA topoisomerase 1 (Homo sapiens) (UniProt P11387).
T1 sequence (whole entry): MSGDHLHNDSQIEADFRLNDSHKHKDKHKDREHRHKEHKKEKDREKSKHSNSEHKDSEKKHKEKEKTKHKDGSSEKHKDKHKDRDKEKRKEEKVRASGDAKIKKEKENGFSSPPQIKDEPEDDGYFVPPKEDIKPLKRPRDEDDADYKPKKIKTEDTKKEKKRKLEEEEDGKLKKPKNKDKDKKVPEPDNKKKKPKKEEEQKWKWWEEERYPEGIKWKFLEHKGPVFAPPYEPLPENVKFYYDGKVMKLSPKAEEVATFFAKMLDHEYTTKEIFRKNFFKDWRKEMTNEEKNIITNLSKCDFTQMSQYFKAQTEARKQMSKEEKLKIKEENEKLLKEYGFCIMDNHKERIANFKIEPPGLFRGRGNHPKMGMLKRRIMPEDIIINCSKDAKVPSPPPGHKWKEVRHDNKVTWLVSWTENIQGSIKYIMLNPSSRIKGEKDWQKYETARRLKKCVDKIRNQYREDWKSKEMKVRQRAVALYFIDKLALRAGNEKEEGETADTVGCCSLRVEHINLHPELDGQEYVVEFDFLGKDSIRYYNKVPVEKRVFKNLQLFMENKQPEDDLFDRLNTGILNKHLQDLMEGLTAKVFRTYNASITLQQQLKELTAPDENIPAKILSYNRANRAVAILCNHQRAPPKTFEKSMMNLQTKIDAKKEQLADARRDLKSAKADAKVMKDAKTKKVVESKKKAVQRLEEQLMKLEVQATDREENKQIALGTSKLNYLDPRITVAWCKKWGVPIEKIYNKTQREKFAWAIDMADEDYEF
The experiment in a line: Inhibition of recombinant Top1 (unknown origin) using 3'-[32P]-end-labeled 117 bp oligonucleotide as substrate assessed as suppression of DNA cleavage at 100 uM by SDS-PAGE analysis. The method in brief:
(§1)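 3′-[32P]-end-labeled 117-bp DNA at 2 nM incubated with recombinant Top1 at 25 °C for 20 min across a range of compound concentrations. Stopped with SDS (0.5% final) plus formamide loading dye, then 20% denaturing PAGE. Dried gels were phosphorimaged.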

In experiment [2] the target is Tyrosyl-DNA phosphodiesterase 1 (Homo sapiens, UniProt Q9NUW8). The experiment in a line: Inhibition of recombinant Tdp1 (unknown origin) using 5'-[32P]-labeled single-stranded DNA oligonucleotide containing 3'-phosphotyrosine as substrate after 15 mins by PAGE analysis.
Sequence of Tyrosyl-DNA phosphodiesterase 1 (Q9NUW8 whole entry): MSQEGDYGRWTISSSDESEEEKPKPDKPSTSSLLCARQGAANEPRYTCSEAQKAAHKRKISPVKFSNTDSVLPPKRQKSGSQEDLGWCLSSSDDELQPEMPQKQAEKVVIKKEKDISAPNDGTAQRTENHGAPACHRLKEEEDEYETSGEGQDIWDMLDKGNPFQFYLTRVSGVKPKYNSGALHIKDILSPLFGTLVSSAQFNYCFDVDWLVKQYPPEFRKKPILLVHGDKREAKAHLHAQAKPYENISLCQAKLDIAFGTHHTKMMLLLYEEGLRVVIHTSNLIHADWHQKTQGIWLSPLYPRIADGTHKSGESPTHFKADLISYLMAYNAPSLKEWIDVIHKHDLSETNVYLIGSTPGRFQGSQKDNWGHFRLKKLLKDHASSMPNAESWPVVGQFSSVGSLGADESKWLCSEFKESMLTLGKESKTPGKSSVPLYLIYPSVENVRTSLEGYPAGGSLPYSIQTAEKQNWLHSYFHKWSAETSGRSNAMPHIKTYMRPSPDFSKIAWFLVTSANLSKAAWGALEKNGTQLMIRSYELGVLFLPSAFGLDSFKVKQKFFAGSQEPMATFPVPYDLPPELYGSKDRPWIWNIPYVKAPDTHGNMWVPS
In experiment [3] the test system is UACC-62. Put plainly: Growth inhibition of human UACC62 cells. Type of experiment: functional.
For experiment [4], the system named is HOP-62. Put plainly: Growth inhibition of human HOP62 cells. Type of experiment: functional.
The test system of experiment [5] is SN12C. The experiment in a line: Growth inhibition of human SN12C cells. Type of experiment: functional.
Experiment [6] deals with DU-145. The experiment in a line: Growth inhibition of human DU145 cells. Type of experiment: functional.
For experiment [7], the system named is MDA-MB-435. The experiment in a line: Growth inhibition of human MDA-MB-435 cells. Type of experiment: functional.
Experiment [8] concerns HCT-116. Put plainly: Growth inhibition of human HCT116 cells. In kind it is functional.
Experiment [9] has as its target T1, DNA topoisomerase 1 (Homo sapiens). The experiment in a line: Inhibition of recombinant Top1 (unknown origin) using 3'-[32P]-end-labeled 117 bp oligonucleotide as substrate after 20 mins by SDS-PAGE analysis. The method in brief: as §1
In experiment [10] the test system is SF-539. The experiment in a line: Growth inhibition of human SF539 cells. Type of experiment: functional. The method in brief: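 Human cancer cell line panel, compounds tested at concentrations up to 10 μM. GI50 per cell line is the mean of two determinations where a standard error is given, otherwise from one determination.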
Experiment [11] relates to OVCAR-3. Put plainly: Growth inhibition of human OVCAR3 cells. Type of experiment: functional.
Experiment [12] has as its target T1, DNA topoisomerase 1 (Homo sapiens). Put plainly: Inhibition of recombinant Top1 (unknown origin) using 3'-[32P]-end-labeled 117 bp oligonucleotide as substrate after 20 mins by SDS-PAGE analysis relative to 1 uM MJ-3-65.
The target is the same in experiment [13]. Put plainly: Inhibition of recombinant Top1 (unknown origin) using 3'-[32P]-end-labeled 117 bp oligonucleotide as substrate after 20 mins by SDS-PAGE analysis relative to 1 uM camptothecin.

Calls of active or inactive are those of the source. No cut-off for these calls is given here.

The term IC50 denotes the midpoint of a concentration-inhibition curve. As to `CN(C)CCCn1c2c(c3ccc(C#N)cc3c1=O)C(=O)c1cc3c(cc1-2)OCO3`, the inhibition entry in experiment [1] was “Active”. The IC50 in [2] is greater than 111 µM.
One may read the GI50 as the concentration at which growth is held to half of that of the control. A lower GI50 goes with more potent growth inhibition. With `COC(=O)CCCC(=O)Nc1ccc2c3c(n(CCCN)c(=O)c2c1)-c1ccccc1C3=O`, the GI50 in experiment [3] worked out at 1.22 µM; in experiment [4] it was 0.79 µM; in [5] it was 1.02 µM; in [6], 0.54 µM; in experiment [7], 2.05 µM; in experiment [8], 0.38 µM. The GI50 in experiment [10] and in [11] was 1.47 µM each time. Also, the inhibition entry in experiment [9] is “inactive”.
On to `COC(=O)C(=O)Nc1ccc2c3c(n(CCCN)c(=O)c2c1)-c1ccccc1C3=O`, for which the GI50 in experiment [3] was 1.22 µM; in experiment [4], 0.65 µM; in [5], 2.53 µM; in experiment [6] it was 1.11 µM; in [7], 3.36 µM; in experiment [8], 0.57 µM. For the same compound, the GI50 in [10] was 6.9 µM; in experiment [11] it was 4.01 µM. For the same compound, the inhibition entry in [9] was “inactive”. In addition, in experiment [2], the IC50 is 45 µM.
`COC(=O)CC(=O)Nc1ccc2c3c(n(CCCN)c(=O)c2c1)-c1ccccc1C3=O`: the GI50 in [3] stood at 1.69 µM; in [4], 1.56 µM; in experiment [5], 1.46 µM; in experiment [6], 1.57 µM; in experiment [7], 2.33 µM; in experiment [8] it was 0.54 µM. Further, the 50% growth inhibitory concentration (GI50) in experiment [10] turned out to be 4.03 µM; in [11], 3.22 µM. The half-inhibitory concentration (IC50) in experiment [2] was determined as 18 µM.
In the case of `COc1ccc2c(c1)C(=O)c1c-2n(CCCN(C)C)c(=O)c2cc(I)ccc12`, the inhibition entry in experiment [12] and in experiment [1] was “Active” throughout.
On to `COc1cccc2c1-c1c(c3ccc([N+](=O)[O-])cc3c(=O)n1CCCN)C2=O`, for which the inhibition entry in experiment [13] was “Active”.
As to `NCCCn1c2c(c3ccc(NCC(=O)O)cc3c1=O)C(=O)c1ccccc1-2`, the GI50 is 0.72 µM in experiment [3]; 0.65 µM in experiment [4]; 0.49 µM in experiment [5]; 1.51 µM in experiment [6]; 1.14 µM in experiment [7]; 0.33 µM in experiment [8]. Also, the GI50 in [10] is 1.79 µM; in experiment [11], 1.6 µM. For the same compound, the inhibition result in experiment [9] was “inactive”.
On to `CN(C)CCCn1c2c(c3ccc(C#N)cc3c1=O)C(=O)c1ccccc1-2`, for which the GI50 in experiment [3] came out at 0.19 µM; in [4] it was 0.26 µM; in experiment [5] it was 0.19 µM; in [6] it was 0.24 µM; in [7] it was 0.62 µM; in experiment [8], 0.05 µM. Also, the GI50 is 1.12 µM in [10] and 1.72 µM in [11]. In addition, the inhibition result in [12] was “Active”.
For `COc1ccc2c(c1)-c1c(c3ccc([N+](=O)[O-])cc3c(=O)n1CCCn1ccnc1)C2=O`, the GI50 in [3] is less than 0.01 µM; in experiment [4], less than 0.01 µM; in experiment [5], less than 0.01 µM; in experiment [6], less than 0.01 µM; in experiment [7], 0.03 µM; in experiment [8] it was less than 0.01 µM. Also, the GI50 in experiment [10] was less than 0.01 µM; in experiment [11] it was 0.03 µM. In addition, in [12], the inhibition entry was “Active”. For the same compound, the inhibition result in experiment [1] is “inactive”.
On to `COc1ccc2c(c1)C(=O)c1c-2n(CCCN)c(=O)c2cc([N+](=O)[O-])ccc12`, for which the GI50 in experiment [3], in [4], in experiment [5], in experiment [8] and in experiment [10] was less than 0.01 µM in each case. For the same compound, the inhibition result in experiment [13] is “Active”.

(Values after ChEMBL document CHEMBL2311405, “Synthesis and biological evaluation of indenoisoquinolines that inhibit both tyrosyl-DNA phosphodiesterase I (Tdp1) and topoisomerase I (Top1)” (J Med Chem, 2013).)
